In article PMC9217999 (Targeted Oncology, 2022):
“Also recorded” adds a separate entry of the source.

Experiment: Safety and tolerability in iMATRIX-cobi Phase I/II study
Type: in vivo, human
Method in brief: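 Patients aged 6 months to <30 years with relapsed/refractory solid tumors with MAPK pathway involvement. Oral test compound (20-mg tablet or suspension, with/without food) on Days 1–21 of 28-day cycles. Cumulative weekly weight-based dose rounded to 20 mg, capped at 60 mg/day. Rolling 6 escalation in cohorts of 3–6. Eye exams including OCT at baseline, cycle 1 Days 8/15, and each later cycle Day 1. All dosed patients evaluated.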

[1] = Dose escalation suspension (n = 26)
[2] = Dose escalation tablet (n = 18)

O=C(c1ccc(F)c(F)c1Nc1ccc(I)cc1F)N1CC(O)([C@@H]2CCCCN2)C1 [cobimetinib]
DLTs (events) (0.6 mg/kg suspension): grade 1 chorioretinopathy | DLTs (events) (1.0 mg/kg tablet): grade 3 headache; also recorded: grade 2 retinal detachment | DLTs (events) (1.33 mg/kg suspension): grade 4 chorioretinopathy; also recorded: grade 1 serous retinal detachment | Any treatment-related AE, G1 [1]: 6 (23) n (%) | Any treatment-related AE, G2 [1]: 12 (46) n (%) | Any treatment-related AE, G3 [1]: 4 (15) n (%) | Any treatment-related AE, G4 [1]: 1 (4) n (%) | Treatment-related AE: ALT increased, G1 [1]: 1 (4) n (%) | Treatment-related AE: ALT increased, G2 [1]: 0 n (%) | Treatment-related AE: ALT increased, G3 [1]: 1 (4) n (%) | Treatment-related AE: ALT increased, G4 [1]: 0 n (%) | Treatment-related AE: AST increased, G1 [1]: 1 (4) n (%) | Treatment-related AE: AST increased, G2 [1]: 0 n (%) | Treatment-related AE: AST increased, G3 [1]: 1 (4) n (%) | Treatment-related AE: AST increased, G4 [1]: 0 n (%) | Treatment-related AE: Abdominal pain, G1 [1]: 2 (8) n (%) | Treatment-related AE: Abdominal pain, G2 [1]: 2 (8) n (%) | Treatment-related AE: Abdominal pain, G3 [1]: 0 n (%) | Treatment-related AE: Abdominal pain, G4 [1]: 0 n (%) | Treatment-related AE: Anemia, G1 [1]: 1 (4) n (%) | Treatment-related AE: Anemia, G2 [1]: 0 n (%) | Treatment-related AE: Anemia, G3 [1]: 0 n (%) | Treatment-related AE: Anemia, G4 [1]: 0 n (%) | Treatment-related AE: Asthenia, G1 [1]: 0 n (%) | Treatment-related AE: Asthenia, G2 [1]: 0 n (%) | Treatment-related AE: Asthenia, G3 [1]: 0 n (%) | Treatment-related AE: Asthenia, G4 [1]: 0 n (%) | Treatment-related AE: Blood CPK increased, G1 [1]: 2 (8) n (%) | Treatment-related AE: Blood CPK increased, G2 [1]: 1 (4) n (%) | Treatment-related AE: Blood CPK increased, G3 [1]: 1 (4) n (%) | Treatment-related AE: Blood CPK increased, G4 [1]: 0 n (%) | Treatment-related AE: Chorioretinopathy, G1 [1]: 1 (4) n (%) | Treatment-related AE: Chorioretinopathy, G2 [1]: 0 n (%) | Treatment-related AE: Chorioretinopathy, G3 [1]: 0 n (%) | Treatment-related AE: Chorioretinopathy, G4 [1]: 1 (4) n (%) | Treatment-related AE: Constipation, G1 [1]: 1 (4) n (%) | Treatment-related AE: Constipation, G2 [1]: 0 n (%) | Treatment-related AE: Constipation, G3 [1]: 0 n (%) | Treatment-related AE: Constipation, G4 [1]: 0 n (%) | Treatment-related AE: Decreased appetite, G1 [1]: 2 (8) n (%) | Treatment-related AE: Decreased appetite, G2 [1]: 0 n (%) | Treatment-related AE: Decreased appetite, G3 [1]: 0 n (%) | Treatment-related AE: Decreased appetite, G4 [1]: 0 n (%) | Treatment-related AE: Dermatitis acneiform, G1 [1]: 4 (15) n (%) | Treatment-related AE: Dermatitis acneiform, G2 [1]: 1 (4) n (%) | Treatment-related AE: Dermatitis acneiform, G3 [1]: 1 (4) n (%) | Treatment-related AE: Dermatitis acneiform, G4 [1]: 0 n (%) | Treatment-related AE: Diarrhea, G1 [1]: 2 (8) n (%) | Treatment-related AE: Diarrhea, G2 [1]: 7 (27) n (%) | Treatment-related AE: Diarrhea, G3 [1]: 0 n (%) | Treatment-related AE: Diarrhea, G4 [1]: 0 n (%) | Treatment-related AE: Dry skin, G1 [1]: 4 (15) n (%) | Treatment-related AE: Dry skin, G2 [1]: 0 n (%) | Treatment-related AE: Dry skin, G3 [1]: 1 (4) n (%) | Treatment-related AE: Dry skin, G4 [1]: 0 n (%) | Treatment-related AE: Encephalopathy, G1 [1]: 0 n (%) | Treatment-related AE: Encephalopathy, G2 [1]: 0 n (%) | Treatment-related AE: Encephalopathy, G3 [1]: 0 n (%) | Treatment-related AE: Encephalopathy, G4 [1]: 0 n (%) | Treatment-related AE: Erythema, G1 [1]: 2 (8) n (%) | Treatment-related AE: Erythema, G2 [1]: 0 n (%) | Treatment-related AE: Erythema, G3 [1]: 0 n (%) | Treatment-related AE: Erythema, G4 [1]: 0 n (%) | Treatment-related AE: Fatigue, G1 [1]: 6 (23) n (%) | Treatment-related AE: Fatigue, G2 [1]: 0 n (%) | Treatment-related AE: Fatigue, G3 [1]: 0 n (%) | Treatment-related AE: Fatigue, G4 [1]: 0 n (%) | Treatment-related AE: Headache, G1 [1]: 3 (12) n (%) | Treatment-related AE: Headache, G2 [1]: 2 (8) n (%) | Treatment-related AE: Headache, G3 [1]: 0 n (%) | Treatment-related AE: Headache, G4 [1]: 0 n (%) | Treatment-related AE: Nausea, G1 [1]: 4 (15) n (%) | Treatment-related AE: Nausea, G2 [1]: 0 n (%) | Treatment-related AE: Nausea, G3 [1]: 0 n (%) | Treatment-related AE: Nausea, G4 [1]: 0 n (%) | Treatment-related AE: Paronychia, G1 [1]: 2 (8) n (%) | Treatment-related AE: Paronychia, G2 [1]: 1 (4) n (%) | Treatment-related AE: Paronychia, G3 [1]: 1 (4) n (%) | Treatment-related AE: Paronychia, G4 [1]: 0 n (%) | Treatment-related AE: Rash, G1 [1]: 2 (8) n (%) | Treatment-related AE: Rash, G2 [1]: 0 n (%) | Treatment-related AE: Rash, G3 [1]: 0 n (%) | Treatment-related AE: Rash, G4 [1]: 0 n (%) | Treatment-related AE: Transaminases increased, G1 [1]: 0 n (%) | Treatment-related AE: Transaminases increased, G2 [1]: 0 n (%) | Treatment-related AE: Transaminases increased, G3 [1]: 1 (4) n (%) | Treatment-related AE: Transaminases increased, G4 [1]: 0 n (%) | Treatment-related AE: Vomiting, G1 [1]: 2 (8) n (%) | Treatment-related AE: Vomiting, G2 [1]: 0 n (%) | Treatment-related AE: Vomiting, G3 [1]: 0 n (%) | Treatment-related AE: Vomiting, G4 [1]: 0 n (%) | Treatment-related AE: Weight increased, G1 [1]: 0 n (%) | Treatment-related AE: Weight increased, G2 [1]: 0 n (%) | Treatment-related AE: Weight increased, G3 [1]: 0 n (%) | Treatment-related AE: Weight increased, G4 [1]: 0 n (%) | Any treatment-related AE, G1 [2]: 7 (39) n (%) | Any treatment-related AE, G2 [2]: 5 (28) n (%) | Any treatment-related AE, G3 [2]: 4 (22) n (%) | Any treatment-related AE, G4 [2]: 0 n (%) | Treatment-related AE: ALT increased, G1 [2]: 1 (6) n (%) | Treatment-related AE: ALT increased, G2 [2]: 0 n (%) | Treatment-related AE: ALT increased, G3 [2]: 0 n (%) | Treatment-related AE: ALT increased, G4 [2]: 0 n (%) | Treatment-related AE: AST increased, G1 [2]: 1 (6) n (%) | Treatment-related AE: AST increased, G2 [2]: 0 n (%) | Treatment-related AE: AST increased, G3 [2]: 0 n (%) | Treatment-related AE: AST increased, G4 [2]: 0 n (%) | Treatment-related AE: Abdominal pain, G1 [2]: 4 (22) n (%) | Treatment-related AE: Abdominal pain, G2 [2]: 0 n (%) | Treatment-related AE: Abdominal pain, G3 [2]: 0 n (%) | Treatment-related AE: Abdominal pain, G4 [2]: 0 n (%) | Treatment-related AE: Anemia, G1 [2]: 1 (6) n (%) | Treatment-related AE: Anemia, G2 [2]: 0 n (%) | Treatment-related AE: Anemia, G3 [2]: 0 n (%) | Treatment-related AE: Anemia, G4 [2]: 0 n (%) | Treatment-related AE: Asthenia, G1 [2]: 0 n (%) | Treatment-related AE: Asthenia, G2 [2]: 0 n (%) | Treatment-related AE: Asthenia, G3 [2]: 0 n (%) | Treatment-related AE: Asthenia, G4 [2]: 0 n (%) | Treatment-related AE: Blood CPK increased, G1 [2]: 0 n (%) | Treatment-related AE: Blood CPK increased, G2 [2]: 1 (6) n (%) | Treatment-related AE: Blood CPK increased, G3 [2]: 0 n (%) | Treatment-related AE: Blood CPK increased, G4 [2]: 0 n (%) | Treatment-related AE: Chorioretinopathy, G1 [2]: 0 n (%) | Treatment-related AE: Chorioretinopathy, G2 [2]: 0 n (%) | Treatment-related AE: Chorioretinopathy, G3 [2]: 0 n (%) | Treatment-related AE: Chorioretinopathy, G4 [2]: 0 n (%) | Treatment-related AE: Constipation, G1 [2]: 3 (17) n (%) | Treatment-related AE: Constipation, G2 [2]: 0 n (%) | Treatment-related AE: Constipation, G3 [2]: 0 n (%) | Treatment-related AE: Constipation, G4 [2]: 0 n (%) | Treatment-related AE: Decreased appetite, G1 [2]: 2 (11) n (%) | Treatment-related AE: Decreased appetite, G2 [2]: 0 n (%) | Treatment-related AE: Decreased appetite, G3 [2]: 1 (6) n (%) | Treatment-related AE: Decreased appetite, G4 [2]: 0 n (%) | Treatment-related AE: Dermatitis acneiform, G1 [2]: 0 n (%) | Treatment-related AE: Dermatitis acneiform, G2 [2]: 0 n (%) | Treatment-related AE: Dermatitis acneiform, G3 [2]: 0 n (%) | Treatment-related AE: Dermatitis acneiform, G4 [2]: 0 n (%) | Treatment-related AE: Diarrhea, G1 [2]: 8 (44) n (%) | Treatment-related AE: Diarrhea, G2 [2]: 1 (6) n (%) | Treatment-related AE: Diarrhea, G3 [2]: 0 n (%) | Treatment-related AE: Diarrhea, G4 [2]: 0 n (%) | Treatment-related AE: Dry skin, G1 [2]: 2 (11) n (%) | Treatment-related AE: Dry skin, G2 [2]: 2 (11) n (%) | Treatment-related AE: Dry skin, G3 [2]: 0 n (%) | Treatment-related AE: Dry skin, G4 [2]: 0 n (%) | Treatment-related AE: Encephalopathy, G1 [2]: 0 n (%) | Treatment-related AE: Encephalopathy, G2 [2]: 0 n (%)
